# According to ChEMBL document CHEMBL4825680, “Structure-based discovery of potent and selective small-molecule inhibitors targeting signal transducer and activator of transcription 3 (STAT3)” (Eur J Med Chem, 2021):
# The source made the active and inactive calls. The calls are words filed in the database; no cut-off is given here.
# How the values were obtained:
# [1] = Metabolic stability in human liver microsomes assessed as clearance at 0.1 uM preincubated for 10 mins followed by NADPH addition and measured upto 60 mins by LC-MS/MS analysis; type: ADME, Microsome; conditions: 1 h, time <=70 min
# Method in brief: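 Microsomes at 0.33 mg/mL in 0.1 M Tris pH 7.4 with 5 mM MgCl2; compound final 0.1 μM (0.01% DMSO, 0.005% BSA). Preincubated 10 min at 37 °C, then started with 1 mM NADPH. Sampled at 0, 7, 17, 30 and 60 min and quenched with cold methanol. Centrifuged, then analysed by LC-MS/MS.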
# [2] = tested on: HCC70; test: Effect on total STAT3 level in human HCC70 cells at 0.3 to 3 uM measured after 3 hrs by Western blot analysis; type: functional, cell-based; conditions: dose 0.3-3 µM
# Method in brief: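 Breast cancer cells were treated with vehicle (0.1% DMSO) or compound, then lysed in RIPA with PMSF and phosphatase inhibitors. 20–50 μg protein was run on 8 or 12% SDS-PAGE, blotted to PVDF, blocked in 5% BSA, probed with primary antibodies overnight at 4 °C, then HRP secondaries, with ECL detection.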
# [3] = target: T1, Signal transducer and activator of transcription 1-alpha/beta (Homo sapiens) (UniProt P42224); test: Inhibition of STAT1 phosphorylation at Y701 residue in human MDA-MB-231 cells at 0.3 to 3 uM after 3 hrs by Western blotting analysis; type: cell-based; conditions: dose 0.3-3 µM
# T1 sequence (whole entry): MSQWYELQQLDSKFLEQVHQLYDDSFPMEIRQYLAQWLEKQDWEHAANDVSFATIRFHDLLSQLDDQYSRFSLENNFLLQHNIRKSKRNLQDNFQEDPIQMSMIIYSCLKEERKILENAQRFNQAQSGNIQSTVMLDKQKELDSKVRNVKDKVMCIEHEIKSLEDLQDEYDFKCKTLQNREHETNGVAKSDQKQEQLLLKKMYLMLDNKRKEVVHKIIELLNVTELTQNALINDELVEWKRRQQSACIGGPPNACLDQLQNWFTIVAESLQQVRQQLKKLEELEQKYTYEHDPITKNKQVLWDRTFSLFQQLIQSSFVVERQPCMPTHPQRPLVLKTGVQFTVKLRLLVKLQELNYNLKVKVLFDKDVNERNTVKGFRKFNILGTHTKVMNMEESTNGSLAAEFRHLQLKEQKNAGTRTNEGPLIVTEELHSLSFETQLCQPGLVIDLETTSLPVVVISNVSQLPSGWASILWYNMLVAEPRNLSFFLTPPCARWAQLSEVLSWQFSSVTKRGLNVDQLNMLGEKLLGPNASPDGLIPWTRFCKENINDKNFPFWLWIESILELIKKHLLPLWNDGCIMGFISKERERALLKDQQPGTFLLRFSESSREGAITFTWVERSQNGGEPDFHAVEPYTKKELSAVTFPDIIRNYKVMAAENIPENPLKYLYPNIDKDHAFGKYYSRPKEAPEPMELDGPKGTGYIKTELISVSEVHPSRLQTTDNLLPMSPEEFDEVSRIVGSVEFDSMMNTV
# [4] = tested on: HCC70; test: Antiproliferative activity against human HCC70 cells assessed as reduction in cell viability after 72 hrs by CCK8 assay; type: functional, cell-based; conditions: HCC70, 72 h
# Method in brief: (§1)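 Cells seeded at 1000–8000 per well were grown overnight, then exposed to 0.1–100 μM compound or 0.1% DMSO vehicle for 72 h. CCK-8 was added for 0.5–4 h at 37 °C and absorbance read at 480 nm. Viability = (OD compound − blank)/(OD vehicle − blank) × 100, with medium as blank. IC50 fitted from three independent experiments.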
# [5] = tested on: MDA-MB-468; test: Antiproliferative activity against human MDA-MB-468 cells assessed as reduction in cell viability after 72 hrs by CCK8 assay; type: functional, cell-based; conditions: MDA-MB-468, 72 h; method in brief: as §1
# [6] = tested on: MDA-MB-468; test: Inhibition of colony formation in human MDA-MB-468 cells at 0.3 uM after 10 to 15 days by crystal violet staining based assay; type: functional, cell-based; conditions: time 10-15 day
# Method in brief: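 Cells seeded at 0.5×10^3–1×10^3 per well; compound added the next day. Medium and compound renewed every 2–3 days. After about 10–15 days, colonies fixed with 4% paraformaldehyde, stained with crystal violet, scanned and quantified by image analysis. Triplicate.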
# [7] = tested on: MDA-MB-231; test: Antiproliferative activity against STAT3 knocked down human MDA-MB-231 cells assessed as reduction in cell viability; type: functional, cell-based
# Method in brief: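 MDA-MB-231 cells at 60–70% confluence were transfected with STAT3 siRNA or negative-control siRNA using DharmaFECT. Viability was then read by CCK-8.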
# [8] = tested on: MDA-MB-231; test: Induction of apoptosis in human MDA-MB-231 cells assessed as necrotic cells at 1 uM after 48 hrs by Annexin-V-FITC/propidium iodide staining based flow cytometric analysis (Rvb =0.543%); type: functional
# [9] = Induction of apoptosis in human MDA231-LM2-4175 cells assessed as late apoptotic cells at 1 uM after 48 hrs by Annexin-V-FITC/propidium iodide staining based flow cytometric analysis (reference value: 2.60%); type: functional
# [10] = Induction of apoptosis in human MDA231-LM2-4175 cells assessed as necrotic cells at 3 uM after 48 hrs by Annexin-V-FITC/propidium iodide staining based flow cytometric analysis (reference value: 0.531%); type: functional
# [11] = tested on: MDA231-LM2-4175; test: Induction of apoptosis in human MDA231-LM2-4175 cells assessed as increase in caspase-7 cleavage at 1 uM after 48 hrs by Western blot analysis; type: functional, cell-based
# Method in brief: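 Breast cancer cells given vehicle (0.1% DMSO) or compound, then lysed in RIPA buffer with PMSF and phosphatase inhibitors. BCA-quantified lysate (20–50 µg) run on 8 or 12% SDS-PAGE and transferred to PVDF. Blocked in 5% BSA, probed overnight at 4 °C for PARP and cleaved caspase-7, HRP secondary, ECL detection. β-actin as loading control.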
# [12] = tested on: MDA-MB-231; test: Induction of apoptosis in human MDA-MB-231 cells assessed as increase in caspase-7 cleavage at 3 uM after 48 hrs by Western blot analysis; type: functional, cell-based
# Method in brief: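 Cells were treated with vehicle (0.1% DMSO) or compound, then analysed by western blot of RIPA lysates (20–50 μg protein, SDS-PAGE, PVDF) for PARP and cleaved caspase-7, with β-actin as loading control. Three independent experiments.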
# [13] = Antitumor activity against human MDA231-LM2-4175 cells xenografted in mouse assessed as tumor growth inhibition at 5 mg/kg, iv administered once daily for 20 days; type: functional; conditions: MDA231-LM2-4175, iv, 480 h, time 20 day, read-out: TGI
# [14] = tested on: MDA231-LM2-4175; test: Antitumor activity against human MDA231-LM2-4175 cells xenografted in mouse assessed as reduction in Mcl expression at 5 to 15 mg/kg, iv administered once daily for 20 days by Western blotting analysis; type: functional, organism-based; conditions: dose 5-15 mg/kg, time 20.0 day
smiles,measurement,setting,value
O=C(Cc1c(-c2ccccc2)nc2ccccn12)Nc1ccc2c(c1)S(=O)(=O)C=C2,CLH,[1],87 mL/min/g
same,Activity,[2],inactive
same,inhibition,[3],inactive
same,IC50,[4],1100 nM
same,IC50,[5],2500 nM
same,inhibition,[6],Active
same,Activity,[7],inactive
same,Activity,[8],1.57%
same,Activity,[9],4%
same,Activity,[10],1.37%
same,Activity,[11],Active
same,Activity,[12],Active
same,inhibition in vivo at 5 mg/kg,[13],20.1%
same,Activity,[14],Active
